Results reported in ChEMBL document CHEMBL1671676, “In vitro activity of nemonoxacin, a novel nonfluorinated quinolone, against 2,440 clinical isolates” (2009).
Values after ≈ are worked out from the molar mass of the structure shown.

Assays:
Type in all cases: functional
Enterobacter cloacae [1] = experiment: Antibacterial activity against Enterobacter cloacae assessed as percent cumulative susceptible isolates at minimum inhibitory concentration of 32 ug/ml by CLSI broth microdilution method; set-up: scale not given: the % may be the effect or the level left
Staphylococcus aureus [2] = experiment: Antibacterial activity against non-levofloxacin susceptible Staphylococcus aureus assessed as percent cumulative susceptible isolates at minimum inhibitory concentration of 32 ug/ml by CLSI broth microdilution method; set-up: scale not given: the % may be the effect or the level left
Staphylococcus aureus [3] = experiment: (§1) Antibacterial activity against methicillin-susceptible Staphylococcus aureus assessed as percent cumulative susceptible isolates at minimum inhibitory concentration of […] by CLSI broth microdilution method; set-up: scale not given: the % may be the effect or the level left
Enterococcus faecium [4] = experiment: Antibacterial activity against Enterococcus faecium assessed as percent cumulative susceptible isolates at minimum inhibitory concentration of 128 ug/ml by CLSI broth microdilution method; set-up: scale not given: the % may be the effect or the level left
Staphylococcus aureus [5] = experiment: Antibacterial activity against hospital-associated methicillin-resistant Staphylococcus aureus assessed as percent cumulative susceptible isolates at minimum inhibitory concentration of 8 ug/ml by CLSI broth microdilution method; set-up: scale not given: the % may be the effect or the level left
Klebsiella pneumoniae [6] = experiment: Antibacterial activity against Klebsiella pneumoniae assessed as percent cumulative susceptible isolates at minimum inhibitory concentration of 32 ug/ml by CLSI broth microdilution method; set-up: scale not given: the % may be the effect or the level left
Klebsiella pneumoniae [7] = experiment: Antibacterial activity against Klebsiella pneumoniae assessed as percent cumulative susceptible isolates at minimum inhibitory concentration of […] by CLSI broth microdilution method; set-up: scale not given: the % may be the effect or the level left
Pseudomonas aeruginosa [8] = experiment: Antibacterial activity against Pseudomonas aeruginosa assessed as percent cumulative susceptible isolates at minimum inhibitory concentration of 0.5 ug/ml by CLSI broth microdilution method; set-up: scale not given: the % may be the effect or the level left
Enterobacter cloacae [9] = experiment: Antibacterial activity against Enterobacter cloacae assessed as percent cumulative susceptible isolates at minimum inhibitory concentration of 4 ug/ml by CLSI broth microdilution method; set-up: scale not given: the % may be the effect or the level left
Streptococcus pneumoniae [10] = experiment: Antibacterial activity against penicillin-resistant Streptococcus pneumoniae by CLSI M7-A7 broth microdilution method
Procedure, shortened: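 Broth microdilution per CLSI guidelines on clinical isolates, using panels of doubling drug dilutions in cation-adjusted Mueller-Hinton broth with 5% lysed horse blood. MIC read per CLSI, and cumulative percentage of isolates inhibited at each concentration tabulated.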

Staphylococcus aureus [11] = experiment: Antibacterial activity against community-associated methicillin-resistant Staphylococcus aureus by CLSI M7-A7 broth microdilution method
Procedure, shortened: (§2)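 Clinical isolates tested by CLSI broth microdilution using 96-well panels of doubling drug dilutions in cation-adjusted Mueller-Hinton broth with 5% lysed horse blood. MIC was read from these panels. Panel quality control used CLSI ATCC strains, including S. pneumoniae 49619, S. aureus 29213, E. faecalis 29212 and E. coli 25922. Cumulative percentages of isolates were tabulated at each MIC.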

Pseudomonas aeruginosa [12] = experiment: Antibacterial activity against Pseudomonas aeruginosa assessed as percent cumulative susceptible isolates at minimum inhibitory concentration of 2 ug/ml by CLSI broth microdilution method; set-up: scale not given: the % may be the effect or the level left
Enterobacteriaceae = experiment: Antibacterial activity against Enterobacteriaceae by CLSI M7-A7 broth microdilution method
Enterococcus faecium [13] = experiment: Antibacterial activity against Enterococcus faecium assessed as percent cumulative susceptible isolates at minimum inhibitory concentration of 8 ug/ml by CLSI broth microdilution method; set-up: scale not given: the % may be the effect or the level left
Staphylococcus aureus [14] = experiment: Antibacterial activity against methicillin-susceptible Staphylococcus aureus assessed as percent cumulative susceptible isolates at minimum inhibitory concentration of 32 ug/ml by CLSI broth microdilution method; set-up: scale not given: the % may be the effect or the level left; procedure, shortened: as §2
Streptococcus pneumoniae [15] = experiment: Antibacterial activity against Streptococcus pneumoniae assessed as percent cumulative susceptible isolates at minimum inhibitory concentration of […] by CLSI broth microdilution method; set-up: scale not given: the % may be the effect or the level left
Staphylococcus aureus [16] = experiment: Antibacterial activity against non-levofloxacin susceptible Staphylococcus aureus assessed as percent cumulative susceptible isolates at minimum inhibitory concentration of […] by CLSI broth microdilution method; set-up: scale not given: the % may be the effect or the level left
[17] = test system: Staphylococcus epidermidis; experiment: Antibacterial activity against methicillin-susceptible Staphylococcus epidermidis assessed as percent cumulative susceptible isolates at minimum inhibitory concentration of […] by CLSI broth microdilution method; set-up: scale not given: the % may be the effect or the level left
Staphylococcus aureus [18] = experiment: as §1; set-up: scale not given: the % may be the effect or the level left; remark: listed apart in the source
Acinetobacter baumannii = experiment: Antibacterial activity against Acinetobacter baumannii assessed as percent cumulative susceptible isolates at minimum inhibitory concentration of 0.5 ug/ml by CLSI broth microdilution method; set-up: scale not given: the % may be the effect or the level left
Pseudomonas aeruginosa [19] = experiment: Antibacterial activity against Pseudomonas aeruginosa assessed as percent cumulative susceptible isolates at minimum inhibitory concentration of 4 ug/ml by CLSI broth microdilution method; set-up: scale not given: the % may be the effect or the level left
[20] = test system: Stenotrophomonas maltophilia; experiment: Antibacterial activity against Stenotrophomonas maltophilia assessed as percent cumulative susceptible isolates at minimum inhibitory concentration of 2 ug/ml by CLSI broth microdilution method; set-up: scale not given: the % may be the effect or the level left
Enterobacter cloacae [21] = experiment: Antibacterial activity against Enterobacter cloacae assessed as percent cumulative susceptible isolates at minimum inhibitory concentration of 0.06 ug/ml by CLSI broth microdilution method; set-up: scale not given: the % may be the effect or the level left
Enterococcus faecium [22] = experiment: Antibacterial activity against Enterococcus faecium assessed as percent cumulative susceptible isolates at minimum inhibitory concentration of 2 ug/ml by CLSI broth microdilution method; set-up: scale not given: the % may be the effect or the level left
Staphylococcus aureus [23] = experiment: Antibacterial activity against methicillin-susceptible Staphylococcus aureus assessed as percent cumulative susceptible isolates at minimum inhibitory concentration of 0.06 ug/ml by CLSI broth microdilution method; set-up: scale not given: the % may be the effect or the level left
Pseudomonas aeruginosa [24] = experiment: Antibacterial activity against Pseudomonas aeruginosa assessed as percent cumulative susceptible isolates at minimum inhibitory concentration of 32 ug/ml by CLSI broth microdilution method; set-up: scale not given: the % may be the effect or the level left
Escherichia coli [25] = experiment: Antibacterial activity against Escherichia coli assessed as percent cumulative susceptible isolates at minimum inhibitory concentration of 1 ug/ml by CLSI broth microdilution method; set-up: scale not given: the % may be the effect or the level left
Klebsiella oxytoca [26] = experiment: Antibacterial activity against Klebsiella oxytoca assessed as percent cumulative susceptible isolates at minimum inhibitory concentration of 1 ug/ml by CLSI broth microdilution method; set-up: scale not given: the % may be the effect or the level left
Proteus mirabilis = experiment: Antibacterial activity against Proteus mirabilis assessed as percent cumulative susceptible isolates at minimum inhibitory concentration of 4 ug/ml by CLSI broth microdilution method; set-up: scale not given: the % may be the effect or the level left
Enterococcus faecalis = experiment: Antibacterial activity against Enterococcus faecalis assessed as percent cumulative susceptible isolates at minimum inhibitory concentration of 1 ug/ml by CLSI broth microdilution method; set-up: scale not given: the % may be the effect or the level left
Staphylococcus aureus [27] = experiment: Antibacterial activity against hospital-associated methicillin-resistant Staphylococcus aureus assessed as percent cumulative susceptible isolates at minimum inhibitory concentration of 2 ug/ml by CLSI broth microdilution method; set-up: scale not given: the % may be the effect or the level left; procedure, shortened: as §2
Klebsiella oxytoca [28] = experiment: Antibacterial activity against Klebsiella oxytoca assessed as percent cumulative susceptible isolates at minimum inhibitory concentration of […] by CLSI broth microdilution method; set-up: scale not given: the % may be the effect or the level left
Staphylococcus aureus [29] = experiment: Antibacterial activity against hospital-associated methicillin-resistant Staphylococcus aureus assessed as percent cumulative susceptible isolates at minimum inhibitory concentration of 0.5 ug/ml by CLSI broth microdilution method; set-up: scale not given: the % may be the effect or the level left
Escherichia coli [30] = experiment: Antibacterial activity against Escherichia coli assessed as percent cumulative susceptible isolates at minimum inhibitory concentration of 0.06 ug/ml by CLSI broth microdilution method; set-up: scale not given: the % may be the effect or the level left
[31] = test system: Stenotrophomonas maltophilia; experiment: Antibacterial activity against Stenotrophomonas maltophilia assessed as percent cumulative susceptible isolates at minimum inhibitory concentration of 0.5 ug/ml by CLSI broth microdilution method; set-up: scale not given: the % may be the effect or the level left
Streptococcus pneumoniae [32] = experiment: Antibacterial activity against penicillin-resistant Streptococcus pneumoniae assessed as percent cumulative susceptible isolates at minimum inhibitory concentration of 1 ug/ml by CLSI broth microdilution method; set-up: scale not given: the % may be the effect or the level left
Streptococcus pneumoniae [33] = experiment: Antibacterial activity against Streptococcus pneumoniae assessed as percent cumulative susceptible isolates at minimum inhibitory concentration of 2 ug/ml by CLSI broth microdilution method; set-up: scale not given: the % may be the effect or the level left

| Compound | Activity (Enterobacter cloacae [1]) [%] | Activity (Staphylococcus aureus [3]) [%] | Activity (Staphylococcus aureus [5]) [%] | Activity (Klebsiella pneumoniae [6]) [%] | Activity (Klebsiella pneumoniae [7]) [%] | Activity (Pseudomonas aeruginosa [8]) [%] | Activity (Enterobacter cloacae [9]) [%] | Activity (Pseudomonas aeruginosa [12]) [%] | MIC90 (Enterobacteriaceae) [µg/mL] | Activity (Staphylococcus aureus [14]) [%] | Activity (Streptococcus pneumoniae [15]) [%] | Activity [17] [%] | Activity (Acinetobacter baumannii) [%] | Activity [20] [%] | Activity (Enterobacter cloacae [21]) [%] | Activity (Enterococcus faecium [22]) [%] | Activity (Staphylococcus aureus [23]) [%] | Activity (Pseudomonas aeruginosa [24]) [%] | Activity (Escherichia coli [25]) [%] | Activity (Proteus mirabilis) [%] | also measured |
| --- | --- | --- | --- | --- | --- | --- | --- | --- | --- | --- | --- | --- | --- | --- | --- | --- | --- | --- | --- | --- | --- |
| COc1c(N2C[C@@H](C)C[C@H](N)C2)ccc2c(=O)c(C(=O)O)cn(C3CC3)c12 [NEMONOXACIN] | 100 | 92.5 | 68.7 | 98 | 68.3 | 14.6 | 93.1 | 66.4 | 0.5 (≈ 1.35 µM) | 100 | 100 | 86 | 86.7 | 42.3 | 8.3 | 31.6 | 88.8 | 91.2 | 74.8 | 81.8 | Activity (Staphylococcus aureus [2]): 98%; Activity (Enterococcus faecium [4]): 100%; MIC90 (Streptococcus pneumoniae [10]): 0.03 µg/mL (≈ 0.0808 µM); MIC50 (Staphylococcus aureus [11]): 0.25 µg/mL (≈ 0.673 µM); MIC90 (Staphylococcus aureus [11]): 0.5 µg/mL (≈ 1.35 µM); Activity (Enterococcus faecium [13]): 44.7%; Activity (Staphylococcus aureus [16]): 8.9%; Activity (Staphylococcus aureus [18]): 30.5%; Activity (Pseudomonas aeruginosa [19]): 78.1%; Activity (Klebsiella oxytoca [26]): 100%; Activity (Enterococcus faecalis): 90.1%; Activity (Staphylococcus aureus [27]): 22.2%; Activity (Klebsiella oxytoca [28]): 81.3%; Activity (Staphylococcus aureus [29]): 5.1%; Activity (Escherichia coli [30]): 22.7% |
| C[C@H]1COc2c(N3CCN(C)CC3)c(F)cc3c(=O)c(C(=O)O)cn1c23.C[C@H]1COc2c(N3CCN(C)CC3)c(F)cc3c(=O)c(C(=O)O)cn1c23.O [LEVOFLOXACIN] | 100 | 81.8 | 4 | 100 | 78.4 | 42.3 | 97.2 | 70.1 | ≤ 0.06 | 100 | 10.2 | 53.5 | 86.7 | 69.2 | 87.5 | 23.7 | 0.5 | 100 | 75.1 | 93.9 | Activity [31]: 7.7%; Activity (Streptococcus pneumoniae [32]): 90.6%; Activity (Streptococcus pneumoniae [33]): 99.4%; Activity (Enterococcus faecalis): 35.8%; Activity (Klebsiella oxytoca [28]): 100%; Activity (Escherichia coli [30]): 66.4% |
